In ChEMBL document CHEMBL1123656, “Synthesis and antitumor activity of tropolone derivatives. 4” (1987):

What was measured:
Assay type in all cases: functional, Mus musculus
P388 [1] = assay: Compound was evaluated for activity against P388 leukemia, at an intraperitoneal dose of 12.5 mg/kg
Summary of the method: (§1)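 Mice bearing P388 leukemia were given the compound intraperitoneally, with activity read out as T/C (%). The full protocol is cited to earlier work.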

P388 [2] = assay: Compound was evaluated for activity against P388 leukemia, at an intraperitoneal dose of 25 mg/kg; summary of the method: as §1
P388 [3] = assay: Compound was evaluated for activity against P388 leukemia, at an intraperitoneal dose of 50 mg/kg; summary of the method: as §1
P388 [4] = assay: Compound was evaluated for activity against P388 leukemia, at an intraperitoneal dose of 100 mg/kg; summary of the method: as §1
P388 [5] = assay: Compound was evaluated for activity against P388 leukemia, at an intraperitoneal dose of 400 mg/kg; summary of the method: as §1
P388 [6] = assay: Compound was evaluated for activity against P388 leukemia, at an intraperitoneal dose of 200 mg/kg; summary of the method: as §1
P388 [7] = assay: Compound was evaluated for activity against P388 leukemia, at an intraperitoneal dose of 20 mg/kg; summary of the method: as §1
P388 [8] = assay: Compound was evaluated for activity against P388 leukemia, at an intraperitoneal dose of 6.3 mg/kg; summary of the method: as §1
P388 [9] = assay: Compound was evaluated for activity against P388 leukemia, at an intraperitoneal dose of 3.1 mg/kg; summary of the method: as §1
P388 [10] = assay: Compound was evaluated for activity against P388 leukemia, at an intraperitoneal dose of 10 mg/kg; summary of the method: as §1
P388 [11] = assay: Compound was evaluated for activity against P388 leukemia, at an intraperitoneal dose of 5 mg/kg; summary of the method: as §1

SMILES | T/C (P388 [1]) [%] | T/C (P388 [2]) [%] | T/C (P388 [3]) [%] | T/C (P388 [4]) [%] | T/C (P388 [6]) [%] | also measured
COc1ccc(C(c2ccc(C(C)C)cc(=O)c2O)c2ccc3ccccc3c2O)cc1 (configuration not stated) | 105 | 125 | 108 | – | – | –
COc1ccc(C(C2=C(C)C(=O)c3ccccc3C2=O)c2ccc(C(C)C)cc(=O)c2O)cc1 (configuration not stated) | – | – | – | 114 | 131 | T/C (P388 [5]): 72%
COc1ccc(C(c2ccc(C(C)C)cc(=O)c2O)c2c(O)c(C(=O)O)cc3ccccc23)cc1 (configuration not stated) | – | – | – | 141 | 0 | T/C (P388 [7]): 106%
COc1ccc(C(c2cc(C(C)(C)C)ccc2O)c2ccc(C(C)C)cc(=O)c2O)cc1 (configuration not stated) | – | 116 | 116 | 120 | – | –
COc1ccc(C(c2ccc(C(C)C)cc(=O)c2O)c2ccc3cccnc3c2O)cc1 (configuration not stated) | 141 | – | – | – | – | T/C (P388 [8]): 151%; T/C (P388 [9]): 144%
COc1ccc(C(c2ccc(C(C)C)cc(=O)c2O)c2c(O)cc3oc(-c4ccccc4)cc(=O)c3c2O)cc1 (configuration not stated) | – | 127 | – | 136 | 148 | –
COc1ccc(C(c2cc(O)ccc2O)c2ccc(C(C)C)cc(=O)c2O)cc1 (configuration not stated) | 128 | 142 | 128 | – | – | –
COc1ccc(C(c2ccc(C(C)C)cc(=O)c2O)c2c(O)oc3ccccc3c2=O)cc1 (configuration not stated) | – | – | – | – | – | T/C (P388 [7]): 127%; T/C (P388 [10]): 117%; T/C (P388 [11]): 128%
COc1ccc(C(C2=C(O)C(=O)c3ccccc3C2=O)c2ccc(C(C)C)cc(=O)c2O)cc1 (configuration not stated) | – | – | 0 | – | – | T/C (P388 [7]): 129%; T/C (P388 [11]): 108%
CCOC(c1ccc(OC)cc1)c1ccc(C(C)C)cc(=O)c1O (configuration not stated) | – | – | – | 148 | – | –
COc1ccc(C(c2ccc(C(C)C)cc(=O)c2O)C2Oc3c(Cl)c(OC)cc(OC)c3C2=O)cc1 (configuration not stated) | – | 117 | 109 | 130 | – | –
COc1ccc(C(c2cc(C(C)(C)C)cc(O)c2O)c2ccc(C(C)C)cc(=O)c2O)cc1 (configuration not stated) | 110 | 127 | 168 | – | – | –
COc1ccc(C(c2ccc(O)cc2O)c2ccc(C(C)C)cc(=O)c2O)cc1 (configuration not stated) | – | – | 98 | 104 | 136 | –
